Assay outcomes as filed in PubChem BioAssay.
Sampled rows, rich in hits. Any-hit rate of the full collection: about 1.5%.
LANA DNA inh: inhibitors of KSHV C-LANA binding to DNA, primary screen, biochemical, fluorescence polarization, FAM-LBS DNA, MBP-C-LANA, single point | 0.078% of 340,000 active | inhibition, % at 9 µM | Kaposi's sarcoma herpesvirus LANA C-terminal domain (residues 932-1162) DNA binding;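 active = highest replicate inhibition at or above 60% at 9 µM, even if other replicates fall short; inactive = all replicates below 60% inhibition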;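 note: 0% = neutral control wells and 100% = 4 µM acridine orange control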
Keap1-Nrf2 PPI: Keap1-Nrf2 protein-protein interaction inhibitors, primary screen, biochemical, fluorescence polarization, single point | Kelch-like ECH-associated protein 1 (Homo sapiens), Q14145 | inhibition, % at 9.4 µM | 0.15% of 340,000 active | Keap1 Kelch-Nrf2 peptide fluorescence polarization, 1536-well; in the data active = inhibition above about 12%;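 note: human Keap1 Kelch domain with fluorescein labeled Nrf2 9mer peptide probe; 0% = neutral control wells and 100% = peptide positive control; higher means more block of Keap1 binding to Nrf2 peptide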
Target sequence (Q14145 whole entry, looked up, the tested form may be a part): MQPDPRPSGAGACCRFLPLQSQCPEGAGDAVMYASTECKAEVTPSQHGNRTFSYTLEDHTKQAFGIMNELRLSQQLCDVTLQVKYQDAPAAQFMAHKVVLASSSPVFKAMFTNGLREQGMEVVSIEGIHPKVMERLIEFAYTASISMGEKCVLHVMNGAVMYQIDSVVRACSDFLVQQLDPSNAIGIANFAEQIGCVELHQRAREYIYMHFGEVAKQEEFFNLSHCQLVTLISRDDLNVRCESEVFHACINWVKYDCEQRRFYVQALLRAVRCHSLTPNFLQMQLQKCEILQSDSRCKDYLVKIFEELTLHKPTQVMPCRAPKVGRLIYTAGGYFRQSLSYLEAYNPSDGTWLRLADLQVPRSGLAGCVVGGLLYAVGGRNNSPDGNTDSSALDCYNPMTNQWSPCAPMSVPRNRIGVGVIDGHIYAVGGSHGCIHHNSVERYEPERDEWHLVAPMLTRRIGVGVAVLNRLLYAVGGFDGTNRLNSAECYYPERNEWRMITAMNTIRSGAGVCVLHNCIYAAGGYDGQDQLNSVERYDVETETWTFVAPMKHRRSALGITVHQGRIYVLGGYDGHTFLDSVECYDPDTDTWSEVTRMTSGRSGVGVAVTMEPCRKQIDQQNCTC
LANA-H2B inh: blockers of LANA interaction with H2A/H2B – biochemical, FP readout, HTS, primary screen; Protein LANA1 (Human herpesvirus 8 type P (isolate GK18)), Q9QR71; cell-free LANA-H2A/H2B peptide, fluorescence polarization; 0.6% of 320,000 active; inhibition, % (no concentration beside the values); in the data active = inhibition mostly above about 10%, no sharp cut-off; inactive = mostly below about 6.7%
CAL PDZ FP-1: untagged CAL PDZ binding inhibitors, primary screen, biochemical, fluorescence polarization, HTS. 0.92% of 300,000 active. Golgi-associated PDZ and coiled-coil motif-containing protein (Homo sapiens), Q9HD26. purified CAL PDZ, TMR-peptide fluorescence polarization, 1 h. inhibition, % at 24.9 µM. AID 602252, 2012;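 active = mean inhibition of at least 30% with at least half of replicates also reaching 30%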;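 note: 0% = DMSO neutral control and 100% = excess unlabeled competitor peptide PRC23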
CaV13 ICDI inh: Primary screen for inhibitors of IQ motif and Ca2+-dependent inactivation inhibitor domain binding in CACNA1D, Förster resonance energy transfer in living cells, …. 0.098% of 340,000 active. inhibition, % at 12.3 µM. AID 743397. HEK cells, CFP/YFP FRET ICDI-IQ, plate reader, 10 min; percent FRET-ratio fall versus neutral wells;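 active = mean replicate inhibition of at least 30% and at least 1% of replicates passing that level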;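 note: 0% = median of the neutral control wells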
CAL PDZ FP-2: CAL PDZ peptide-binding inhibitors, primary screen, biochemical, fluorescence polarization, Cer-tagged CAL PDZ, HTS | Golgi-associated PDZ and coiled-coil motif-containing protein (Homo sapiens), Q9HD26 | purified CAL PDZ, TMR-peptide fluorescence polarization, 1 h | inhibition, % at 20 µM | 0.02% of 330,000 active;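 active = highest replicate inhibition of at least 40%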;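 note: plate controls were DMSO neutral control wells for no effect and unlabeled competitor peptide control wells for full effect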
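Assay system – tagged CAL PDZ protein CerCALP, purified · Timing – 1 h at RT · Compound – single point, 20 µM · Measured by – fluorescence polarization from S- and P-plane intensities, G-factor corrected · Evaluation – inhibition from polarization loss · Probe or stimulus – TMR reporter peptide T*-PRC34 · Buffer or medium – pH 7.4 phosphate-saline buffer, reducing agent, detergent, IgG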
DNA intercal 2: DNA intercalator detection, dose response, counter-screen for C-LANA DNA-binding inhibitor project, biochemical, dry powder | shares compounds with LANA DNA inh | Acridine orange-DNA displacement, fluorescence polarization | AC50, µM (highest dose often 35 µM), for inactives: top-dose activity change, negative = inhibition | 20 tested, under 10 active;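 active = signal drop with an AC50 no more than ten times the top valid dose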
Keap1 Kelch bind: Keap1 Kelch domain binders by thermal stabilisation, dose response, biophysical, thermal shift, RT-PCR instrument, cherry-pick. shares compounds with Keap1-Nrf2 PPI. delta Tm; stronger effect = higher value. max delta Tm, degrees C. 8% of 400 active. AID 651823, 2012; in the data active = max delta Tm above about 0.48 degrees C
Sypro dye melt: Sypro Orange dye melt without protein, dose response, artefact control for Keap1-Nrf2 interaction inhibitor project, biochemical, thermal shift counterscreen, cherry-pick; shares compounds with Keap1-Nrf2 PPI; Sypro Orange dye-only thermal melt, no protein, delta Tm; top dose 26 µM; delta Tm, degrees C (concentration not given with the values); 140 tested, under 10 active;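 active = at highest dose tested, delta Tm positive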
* marks the source's active call; other numbers are inactive results; . = no result given; ! = repeats disagree.

SMILES	LANA DNA inh	Keap1-Nrf2 PPI	LANA-H2B inh	CAL PDZ FP-1	CaV13 ICDI inh	CAL PDZ FP-2	others
CCCCCOc1ccc(C(=O)Nc2ccc(N3CCOCC3)cc2N2CCOCC2)cc1	-1.5	1.5	.	44.6*	-18.1	-1.1
COc1ccc(CSc2nnc(NC(C)=O)s2)cc1[N+](=O)[O-]	-0.1	-4.9	.	-1.4	-4.0	1.5
COc1ccc(OC)c(S(=O)(=O)NC2CCSc3ccccc32)c1 (centres undefined)	0.0	-7.1	5.3	-1.8	-2.1	-0.5
CN(C)/C=C/C(=O)c1ccc(C(F)(F)F)cc1F	1.0	1.8	4.6	-2.0	-0.6	-0.7
CCC(=O)NCc1cc(-c2nn(C)c(=O)c3ccccc23)ccc1C	0.2	-2.0	-4.5	-4.4	-4.2	.
O=C(O)CC(C(=O)O)N1C(=O)/C(=C/C=C/c2ccco2)SC1=S (centres undefined)	106.0*	-1.8	11.8	1.4	-5.2	-1.4	DNA intercal 2=6.4%
CC1(C)[C@@H](O[C@H]2O[C@H](C(=O)O)[C@@H](O)[C@H](O)[C@H]2O[C@@H]2O[C@H](C(=O)O)[C@@H](O)[C@H](O)[C@H]2O)CC[C@]2(C)[C@H]3C(=O)C=C4[C@@H]5C[C@@](C)(C(=O)O)CC[C@]5(C)CC[C@@]4(C)[C@]3(C)CC[C@@H]12	.	.	.	.	.	.	DNA intercal 2=-4.9%
CCN(Cc1cc(OC)c(OC)c(OC)c1)S(=O)(=O)c1ccccc1Br	.	.	.	.	-4.0	.
CCOC(=O)N1CCN(C(=O)C[C@@H]2C[C@@]3(C(=O)OC)CC(C)(C)CC=C3N(Cc3ccccc3)C2=O)CC1	.	.	.	.	-13.5	.
CCCc1cc(=O)oc2c(CN3CCN(C)CC3)c(O)c(Cl)cc12	-0.6	-0.1	-0.4	30.6*	-4.7	-1.2
CCCCCCC(=O)Oc1cccc(C2=CC(=O)CC(C)(C)C2=O)c1	.	.	.	.	-5.7	.
Cc1ccccc1-n1nc2c(c1NC(=O)c1cc3ccccc3oc1=O)CS(=O)(=O)C2	.	.	-0.3	.	-8.8	.
Cc1ccc(OCCn2cncn2)c([N+](=O)[O-])c1	-0.7	-2.9	3.2	.	0.1	-0.9
COc1cc(N)ccc1Cc1ccc(N)cc1OC	-0.2	-3.4	-0.1	55.8*	-4.9	.
O=C(COC(=O)Cn1cnc2ccccc21)Nc1cc2c(cc1Cl)C(=O)c1ccccc1C2=O	-0.8	-0.6	-0.3	79.8*	-4.7	1.0
COC(=O)C1=C(C)N(C)C(=NCc2ccc(OC)cc2)NC1c1cccc(C(F)(F)F)c1 (centres undefined)	.	.	.	.	-6.4	.
Nc1c(C(=O)Nc2ccccc2F)sc2nc(Cc3ccccc3)cc(C(F)(F)F)c12	44.1	32.9*	-23.4	.	-10.0	-0.5	DNA intercal 2=19.4µM*;Keap1 Kelch bind=-0.2
CCCn1ncc(CN2CCC(n3nccc3NC(=O)c3ccccc3OC)CC2)c1C	-1.0	-1.3	5.1	-2.5	-3.1	0.0
NC(=O)c1ccc(-c2nnc(Nc3ccc(S(N)(=O)=O)cc3)c3ccccc23)cc1	-0.7	-5.4	3.0	65.5*	-2.3	.
CN(C)S(=O)(=O)N1C(=O)c2ccccc2C1=O	-0.3	3.2	-4.9	-3.9	-2.0	.
O=C(Nc1nc(-c2ccc(S(=O)(=O)N3CCCC3)cc2)cs1)c1ccco1	0.1	-1.2	-1.9	-5.2	-3.8	.
COc1ccc(Cl)cc1S(=O)(=O)N1CCN(C(=O)c2ccco2)CC1	-0.8	-2.1	1.8	1.2	-5.1	0.5
Cc1noc(C)c1COc1ccc(C(=O)OC(C)C(=O)Nc2ccc(S(=O)(=O)N3CCOCC3)cc2)cc1 (centres undefined)	3.1	1.6	-0.3	54.2*	-10.0	-0.6
Cc1ccc(S(=O)(=O)N2CCOC2CNC(=O)C(=O)NCCc2ccccc2)cc1 (centres undefined)	-0.5	0.3	0.9	33.2*	-3.7	-1.2
O=C(O)C1Nc2c(O)cc(Cl)c([N+](=O)[O-])c2C2C=CCC12 (centres undefined)	120.4*	42.0*	8.8	3.7	-5.5	0.4	DNA intercal 2=4.7%;Keap1 Kelch bind=0.92*
SMILES	LANA DNA inh	Keap1-Nrf2 PPI	LANA-H2B inh	CAL PDZ FP-1	CaV13 ICDI inh	CAL PDZ FP-2	others
O=C(Nc1ccc(F)cc1)C(Sc1nc2ccccc2[nH]1)c1ccccc1 (centres undefined)	-0.9	-4.1	-3.0	-3.6	-3.6	-0.6
O=C(O)CSCC(=O)N(Cc1ccccc1)c1nc(-c2ccccc2)c(-c2ccccc2)s1	2.7	1.3	-4.3	44.2*	-2.3	-1.2
Cc1ccc(C(=O)N2CCC[C@@H]2C(=O)N2CCC[C@H]2C(=O)NCc2ccccc2)cc1	.	.	.	.	-12.5	.
CC(=O)n1nc(-c2ccccc2)nc1NCc1cccs1	-5.1	-8.8	-2.5	71.6*	-6.2	7.5
CC(C)C[C@@H]1COc2cc(NC3CC3)ccc2S(=O)(=O)N1	.	.	.	.	-10.2	.
OC(Cc1ccncc1)(c1ccccc1)c1ccccc1	-1.4	28.0*	-0.1	-5.9	-6.4	-0.6	Keap1 Kelch bind=-0.11
CC(=O)c1ccc2c(c1)C1C=CCC1C(C(=O)O)N2 (centres undefined)	113.6*	20.5*	.	-3.0	-4.5	1.1	DNA intercal 2=1.6%;Keap1 Kelch bind=2.1*;Sypro dye melt=-33
CC(C)(C)NC(=O)CSc1nnc(-c2ccncc2)n1Cc1ccccc1	-1.8	-1.1	-1.6	-6.2	-0.7	-0.6
CCOC(=O)CN1C(=O)c2ccccc2C1=O	-2.4	1.8	0.6	50.7*	-4.8	0.7
